Results from different studies.
Lines come from different studies, so protocols differ.
Cell line: MCF7
Observed: cell growth or viability

O=C(Nc1ccc(Oc2nnc(-c3ccc(Cl)cc3)c3ccccc23)cc1)c1cccc([N+](=O)[O-])c1 — viability (MTT; 0.625 µM, 24 h): 9.78%
COc1ccc(COC[C@@](O)(CNCc2ccc(F)cc2)[C@@H]2CC[C@@H](C)C[C@H]2OCc2ccc(OC)cc2)cc1 — inhibition (MTT; 10 µM, 72 h): 94.5%
CC(=O)c1nn(-c2ccc(C)cc2)/c(=N/N=C(\C)c2ccc(NC(=O)c3ccccc3)cc2)s1 — viability (MTT; 5 µM): 6.47%
C=CC(=O)NC1CCN(c2ncc3ncnc(Nc4ccc(Oc5ccc6c(c5)ncn6C)c(C)c4)c3n2)CC1 — EC50: 5.22 µM
O=C(Nc1ccc(Oc2nnc(-c3ccc(Cl)cc3)c3ccccc23)cc1)c1ccccc1 — cell death (MTT; 2.5 µM): 93.4%
Cc1nc(Nc2ccc3c(c2)/C(=C/c2ccccc2C)C(=O)N3C)c2ccccc2n1 — IC50 (MTT): 21.4 µM
Cc1ccc(-c2cc(-c3ccc(Cl)c(F)c3)c3c(=O)[nH]c(=O)[nH]c3n2)cc1 — IC50 (MTT; 48 h): 14.6 µM
COc1ccc(COC[C@@](O)(CNCc2ccccc2)[C@@H]2CC[C@@H](C)C[C@H]2OCc2ccc(OC)cc2)cc1 — inhibition (MTT; 30 µM, 72 h): 102%
CC(=O)Nc1ccc(/C(C)=N/N=c2\sc(C(C)=O)nn2-c2ccc(C)cc2)cc1 — viability (MTT; 2.5 µM): 34.6%
CC(=O)c1c(C)c2cnc(Nc3ccc(N4CCNCC4)cn3)nc2n(C2CCCC2)c1=O — EC50 (5 days): 0.0383 µM
COc1ccc(-c2cc(-c3cc(OC)ccc3OC)c3c(=O)[nH]c(=O)[nH]c3n2)cc1 — IC50 (MTT; 48 h): 14.3 µM
C[C@@H]1CC[C@@H]([C@](O)(CNCc2ccccc2)COCc2ccc(F)cc2)[C@H](OCc2ccc(F)cc2)C1 — inhibition (MTT; 30 µM, 72 h): 100%
Cc1ccc(-c2cc(-c3c(Cl)cccc3Cl)c3c(=O)[nH]c(=O)[nH]c3n2)cc1 — IC50 (MTT; 48 h): 39 µM
COC(=O)COc1c(Cc2cc(C(C)(C)CC(C)(C)C)cc(-n3nc4ccccc4n3)c2OCC(=O)OC)cc(C(C)(C)CC(C)(C)C)cc1-n1nc2ccccc2n1 — GI50 (MTT): 3.18 µM
COc1cc2ncnc(Nc3ccc4c(c3)/C(=C/c3cccc(Cl)c3)C(=O)N4C)c2cc1OC — IC50 (MTT): 4.62 µM
C[C@@H]1CC[C@@H]([C@](C)(O)CNCc2cccc3ccccc23)[C@H](OCc2ccccc2)C1 — inhibition (MTT; 30 µM, 72 h): 92.2%
CC(=O)c1nn(-c2ccccc2Cl)/c(=N/N=C(\C)c2ccc(NC(=O)c3ccccc3)cc2)s1 — viability (MTT; 78 nM): 47.5%
C[C@@H]1CC[C@@H]([C@@](O)(CNCc2ccccc2)COCc2ccccc2)[C@H](OCc2ccccc2)C1 — inhibition (MTT; 10 µM, 72 h): 94.8%
CCOC(=O)c1nn(-c2cccc(Cl)c2)/c(=N/N=C(\C)c2ccc(NC(=O)c3ccccc3)cc2)s1 — viability (MTT; 1.25 µM): 2.59%
C[C@H](Nc1ccc2c(c1)OCCn1cc(N3C(=O)OC[C@H]3C(F)F)nc1-2)C(N)=O — EC50 (5 days): 0.0193 µM
C[C@@H]1CC[C@@H]([C@](C)(O)CNCc2ccccc2)[C@H](OCc2ccccc2)C1 — inhibition (MTT; 10 µM, 72 h): 97.6%
Cc1ccc(-c2cc(-c3ccc(N(C)C)cc3)c3c(=O)[nH]c(=O)[nH]c3n2)cc1 — IC50 (MTT; 48 h): 10.1 µM
C[C@@H]1CC[C@@H]([C@](O)(CNCc2cccc3ccccc23)COCc2ccccc2)[C@H](OCc2ccccc2)C1 — inhibition (MTT; 30 µM, 72 h): 87.7%
CC(=NNC(=O)c1ccccc1Br)c1ccc(Nc2nnc(-c3ccc(Cl)cc3)c3ccccc23)cc1 — cell death (MTT; 0.625 µM): 24.1%
CCN1CCN(Cc2ccc(Nc3ncc(F)c(-c4cc(F)c5nc(C)n(C(C)C)c5c4)n3)nc2)CC1 — EC50 (5 days): 0.009 µM
CC(=O)Nc1ccc(Oc2nnc(-c3ccc(Cl)cc3)c3ccccc23)cc1 — viability (MTT; 5 µM, 24 h): 3.72%
COc1ccc(-c2cc(-c3ccc(Br)cc3)c3c(=O)[nH]c(=O)[nH]c3n2)cc1 — IC50 (MTT; 48 h): 9.94 µM
CC(=NNC(=O)c1cccnc1)c1ccc(Nc2nnc(-c3ccc(Cl)cc3)c3ccccc23)cc1 — viability (MTT; 0.312 µM, 24 h): 100%
COc1ccc(-c2cc(-c3ccc(C)cc3)nc3c2c(=O)n(C)c(=O)n3C)cc1OC — IC50 (MTT; 48 h): 29.5 µM
CC(=NNC(N)=S)c1ccc(Nc2nnc(-c3ccc(Cl)cc3)c3ccccc23)cc1 — cell death (MTT; 0.156 µM): 49.5%
COc1cccc2c1C(=O)c1c(O)c3c(c(O)c1C2=O)C[C@@](O)(C(=O)CO)C[C@@H]3O[C@H]1C[C@H](N)[C@H](O)[C@H](C)O1 — inhibition (MTT; 100 µM, 48 h): 96.8%
